Laboratory results: ChEMBL document CHEMBL1127038 (J Med Chem, 1993)
pIC50: −log10 of the molar value.

Columns and labels:
[1] = species: Cavia porcellus; assay: Nagative chronotropic activity was expressed as percent changes in atrial rate on guinea pig spontaneously beating isolated right atrium at 10E-5 M; assay type: functional, Cardiac atrium
[2] = species: Cavia porcellus; assay: Negative chronotropic activity was calculated from log concentration/response curves; assay type: functional
[3] = species: Cavia porcellus; assay: Negative inotropic activity was calculated from log concentration/response curves; assay type: functional
Procedure, shortened: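 Guinea pig left atrium driven at 1 Hz; decrease in developed tension measured. Potency is from log concentration/response curves by Litchfield–Wilcoxon probit analysis, n = 6-8.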

[4] = species: Cavia porcellus; assay: Nagative inotropic activity was expressed as percent changes in developed tension in isolated guinea pig left atrium at 10E-5 M; assay type: functional, Cardiac atrium
Procedure, shortened: (§1)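 Isolated guinea pig left atrium, electrically driven at 1 Hz. Developed tension measured at 10⁻⁵ M and given as percent change from control, mean ±SEM, n = 5-6.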

[5] = species: Cavia porcellus; assay: Percent inhibition of calcium-induced contraction on K+ -depolarized guinea pig aortic strips at 10E-4 M; assay type: functional, Aorta
Procedure, shortened: (§2)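 Guinea pig aortic strips depolarized with K⁺ and contracted by calcium. Inhibition of the calcium-induced contraction measured at 10⁻⁴ M, mean ±SEM, n = 6-7.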

[6] = species: Cavia porcellus; assay: Nagative inotropic activity was expressed as percent changes in developed tension in isolated guinea pig left atrium at 10 e-5 M; assay type: functional, Cardiac atrium; procedure, shortened: as §1
[7] = species: Cavia porcellus; assay: Nagative chronotropic activity was expressed as percent changes in atrial rate on guinea pig spontaneously beating isolated right atrium at 10 e-5 M; assay type: functional, Cardiac atrium
[8] = species: Cavia porcellus; assay: Percent inhibition of calcium-induced contraction on K+ -depolarized guinea pig aortic strips at 10 e-4 M; assay type: functional, Aorta; procedure, shortened: as §2
[9] = species: Cavia porcellus; assay: Inhibition concentration of vasodilation was calculated from log concentration/response curves; assay type: functional
Procedure, shortened: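 K⁺-depolarized guinea pig aortic strips, calcium-induced contraction. Potency is from log concentration/response curves by Litchfield–Wilcoxon probit analysis, n = 6-8.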

Row | pIC50 ([9]; Cavia porcellus) | pIC50 [9] | SMILES | Change [1] | ED30 [2] | ED50 [3] | Change [4] | Inhibition [5] | Change [6] | Change [7] | Inhibition [8]
1 | – | – | COc1ccc(CCNC2CCCC(C(C#N)(c3ccc(OC)c(OC)c3)C(C)C)C2)cc1OC (stereo in doubt; 7c) | 64% | 1400 nM | 660 nM | 70% | 40% | – | – | –
2 | – | – | COc1ccc(CCN(C)C2CCCC(C(C#N)(c3ccc(OC)c(OC)c3)C(C)C)C2)cc1OC (stereo in doubt; 2a) | – | 75 nM | 100 nM | – | – | 84% | 78% | 37%
3 | 5.00 | – | COc1ccc(CCN(C)C2CCCC(C(C#N)(c3ccc(OC)c(OC)c3)C(C)C)C2)cc1OC (stereo in doubt; 2d) | – | 420 nM | 200 nM | – | – | 74% | 75% | 58%
4 | 6.42 | – | COc1ccc(CCN(C)CCCC(C#N)(c2ccc(OC)c(OC)c2)C(C)C)cc1OC (stereo not drawn) | – | 70 nM | 610 nM | – | – | 84% | 94% | –
5 | – | – | COc1ccc(CCNC2CCCC(C(C#N)(c3ccc(OC)c(OC)c3)C(C)C)C2)cc1OC (stereo in doubt; 7d) | 84% | 370 nM | 1100 nM | 83% | 56% | – | – | –
6 | – | 4.74 | COc1ccc(CCN(C)C2CCCC(C(C#N)(c3ccc(OC)c(OC)c3)C(C)C)C2)cc1OC (stereo in doubt; 2c) | – | 1300 nM | 60 nM | – | – | 86% | 89% | 49%
7 | – | – | COc1ccc(CCNC2CCCC(C(C#N)(c3ccc(OC)c(OC)c3)C(C)C)C2)cc1OC (stereo in doubt; 7b) | 66% | 60 nM | 110 nM | 74% | 35% | – | – | –
8 | – | 4.77 | COc1ccc(CCNC2CCCC(C(C#N)(c3ccc(OC)c(OC)c3)C(C)C)C2)cc1OC (stereo in doubt; 7a) | 78% | 2400 nM | 900 nM | 82% | 62% | – | – | –
9 | – | – | COc1ccc(CCN(C)C2CCCC(C(C#N)(c3ccc(OC)c(OC)c3)C(C)C)C2)cc1OC (stereo in doubt; 2b) | – | 230 nM | 1300 nM | – | – | 75% | 93% | 30%
